# Source: ChEMBL document CHEMBL1131041 (J Med Chem, 1998)
# How the values were obtained:
# Cavia porcellus = species: Cavia porcellus; test: Partial agonist activity expressed as inhibition of contraction of guinea pig ileal longitudinal muscle myenteric plexus (GPI) at 1 uM conc.; type: functional, organism-based; conditions: Muscle tissue
# Summary of the method: (§1)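 Agonist action on electrically driven tissues at 37 °C: GPI (1 g tension, 0.4-ms pulses) and Mg-free MVD (0.5 g, 2-ms pulses), 0.1 Hz. Percent inhibition of contraction height read 10 min after 1 μM compound; for stronger agonists, IC50 from concentration–response curves (2–4 tissues, nonlinear least squares). Selectivity = GPI IC50/MVD IC50.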
# [1] = molecular target: Opioid receptors; mu & delta (Rattus norvegicus) (UniProt P33533+P33535); test: Relative affinity for mu and delta receptors in rat brain membranes; type: cell membranes
# Opioid receptors; mu & delta (Rattus norvegicus), sequence (P33533 whole entry, looked up): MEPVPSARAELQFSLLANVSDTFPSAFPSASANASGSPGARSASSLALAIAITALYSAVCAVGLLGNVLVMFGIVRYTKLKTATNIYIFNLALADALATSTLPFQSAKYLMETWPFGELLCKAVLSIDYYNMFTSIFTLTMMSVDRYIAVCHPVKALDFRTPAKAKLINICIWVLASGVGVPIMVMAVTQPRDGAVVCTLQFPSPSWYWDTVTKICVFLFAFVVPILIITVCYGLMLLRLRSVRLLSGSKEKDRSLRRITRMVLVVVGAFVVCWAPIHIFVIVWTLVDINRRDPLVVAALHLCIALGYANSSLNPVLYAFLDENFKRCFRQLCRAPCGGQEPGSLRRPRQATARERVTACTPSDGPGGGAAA
# Opioid receptors; mu & delta (Rattus norvegicus), sequence (P33535 whole entry, looked up): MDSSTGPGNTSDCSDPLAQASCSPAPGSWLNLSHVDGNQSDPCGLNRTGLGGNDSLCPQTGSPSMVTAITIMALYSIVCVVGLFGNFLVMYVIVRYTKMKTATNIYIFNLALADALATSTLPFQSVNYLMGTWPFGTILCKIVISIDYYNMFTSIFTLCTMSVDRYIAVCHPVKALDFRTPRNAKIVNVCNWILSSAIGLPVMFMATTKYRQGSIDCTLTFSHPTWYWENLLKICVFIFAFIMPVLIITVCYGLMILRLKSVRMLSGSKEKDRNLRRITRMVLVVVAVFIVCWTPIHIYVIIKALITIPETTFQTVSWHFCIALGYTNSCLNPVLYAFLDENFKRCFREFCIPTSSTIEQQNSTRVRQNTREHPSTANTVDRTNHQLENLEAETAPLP
# [2] = molecular target: T1, Kappa-type opioid receptor (Cavia porcellus, UniProt P41144); test: Displacement of [3H]U-69593 from Opioid receptor kappa 1 of guinea pig brain membranes (pretreated with BIT and FIT to block mu and delta sites)
# T1 sequence (P41144 whole entry): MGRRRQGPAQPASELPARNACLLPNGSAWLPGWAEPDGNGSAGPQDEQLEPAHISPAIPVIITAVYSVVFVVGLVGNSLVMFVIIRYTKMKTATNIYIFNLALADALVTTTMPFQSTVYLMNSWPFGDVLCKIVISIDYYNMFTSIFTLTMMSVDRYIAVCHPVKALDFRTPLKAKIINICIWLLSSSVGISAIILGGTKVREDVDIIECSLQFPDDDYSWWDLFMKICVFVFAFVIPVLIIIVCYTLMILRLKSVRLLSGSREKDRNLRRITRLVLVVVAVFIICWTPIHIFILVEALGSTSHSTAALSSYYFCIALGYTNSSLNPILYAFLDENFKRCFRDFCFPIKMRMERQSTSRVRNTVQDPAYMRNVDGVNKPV
# Summary of the method: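 Guinea pig brain membranes pretreated with BIT and FIT, labelled with [3H]U69,593. Incubation 4–6 h at 25 °C in 50 mM Tris-HCl pH 7.4 with protease inhibitors and 1 μg/mL captopril. Nonspecific binding with 1 μM U69,593. 8–10 concentrations, twice.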
# [3] = molecular target: T2, Delta-type opioid receptor (Rattus norvegicus, UniProt P33533); test: Displacement of [3H]DADLE from Opioid receptor delta 1 of rat brain membranes (DAMGO quenching mu receptor); type: cell membranes, Membrane
# T2 sequence (P33533 whole entry): as the sequence (P33533 whole entry, looked up) above
# Summary of the method: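 Rat brain membranes labelled with [3H]DADLE. Incubation 3–4 h at 25 °C in 10 mM Tris-HCl pH 7.4 with 100 mM choline chloride, 3 mM MnCl2, 100 nM DAMGO (μ block) and protease inhibitors. Levallorphan 20 μM for nonspecific binding. 8–10 concentrations, duplicate runs.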
# [4] = molecular target: T1, Kappa-type opioid receptor; test: Displacement of [125I]OXY from Opioid receptor kappa 2b of guinea pig brain membranes (pretreated with BIT(mu) and FIT(delta) and in the presence of (-)U50,488)
# Summary of the method: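 Guinea pig brain membranes depleted of μ/δ sites by BIT and FIT, labelled with 0.01 nM [125I]IOXY in presence of 5 μM (−)U50,488. Incubation 4–6 h at 4 °C in 50 mM Tris-HCl pH 7.4 with 10 mM NaCl, protease inhibitors and 1 μg/mL captopril.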
# [5] = molecular target: T2, Delta-type opioid receptor; test: Displacement of [3H]DADLE from morphine-sensitive Opioid receptor delta 1 (presence of 300 nM DELT-II) of rat brain membranes; type: cell membranes, Membrane
# Summary of the method: (§2)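 Rat brain membranes pretreated with (+)-trans-[…], labelled with 2.0 nM [3H]DADLE, plus 50 nM morphine (δcx-2) or 300 nM DELT-II (δcx-1). Incubation 4–6 h at 25 °C in 10 mM Tris-HCl pH 7.4 with 100 mM NaCl, 3 mM MnCl2, 2 μM GTP, 5 mM 2-mercaptoethanol and protease inhibitors. 8–10 concentrations, twice.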
# Mu-type opioid receptor = Mu-type opioid receptor (Rattus norvegicus, UniProt P33535); test: Displacement of [3H]DAMGO from Opioid receptor mu 1 of rat brain membranes; type: cell membranes, Membrane
# Mu-type opioid receptor, sequence (P33535 whole entry): as the sequence (P33535 whole entry, looked up) above
# Summary of the method: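 Rat brain membranes labelled with [3H]DAMGO. Incubation 4 h at 25 °C in 50 mM Tris-HCl pH 7.4 with protease inhibitor cocktail. Nonspecific binding defined with 20 μM levallorphan. 8–10 test concentrations, run twice; IC50 and slope factor derived.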
# [6] = Relative affinity for guinea pig kappa1 and rat delta receptors
# [7] = molecular target: Delta-type opioid receptor (Mus musculus, UniProt P32300); test: Partial agonist activity expressed as inhibition of contraction of mouse vas deferens (MVD) smooth muscle at 1 uM conc.; type: functional, tissue-based, Muscle tissue; summary of the method: as §1
# Delta-type opioid receptor (Mus musculus, UniProt P32300), sequence (P32300 whole entry): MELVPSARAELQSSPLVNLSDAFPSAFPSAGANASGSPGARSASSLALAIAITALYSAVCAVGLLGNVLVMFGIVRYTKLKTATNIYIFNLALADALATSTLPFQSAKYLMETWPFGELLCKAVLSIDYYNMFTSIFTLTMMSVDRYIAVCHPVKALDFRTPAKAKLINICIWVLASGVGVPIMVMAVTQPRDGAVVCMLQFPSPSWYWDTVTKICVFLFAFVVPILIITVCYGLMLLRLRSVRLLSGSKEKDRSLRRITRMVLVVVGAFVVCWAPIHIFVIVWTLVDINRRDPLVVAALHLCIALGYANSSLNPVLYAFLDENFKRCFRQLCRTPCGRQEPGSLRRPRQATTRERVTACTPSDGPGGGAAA
# [8] = molecular target: Opioid receptors; mu & delta (Homo sapiens) (UniProt P41143+P35372); test: IC50 selectivity for mu receptor of guinea pig Ileum (GPI) and delta receptor of delta opioid receptor of mouse vas deferens (MVD) smooth muscle preparation; type: tissue-based; summary of the method: as §1
# Opioid receptors; mu & delta (Homo sapiens), sequence (P35372 whole entry, looked up): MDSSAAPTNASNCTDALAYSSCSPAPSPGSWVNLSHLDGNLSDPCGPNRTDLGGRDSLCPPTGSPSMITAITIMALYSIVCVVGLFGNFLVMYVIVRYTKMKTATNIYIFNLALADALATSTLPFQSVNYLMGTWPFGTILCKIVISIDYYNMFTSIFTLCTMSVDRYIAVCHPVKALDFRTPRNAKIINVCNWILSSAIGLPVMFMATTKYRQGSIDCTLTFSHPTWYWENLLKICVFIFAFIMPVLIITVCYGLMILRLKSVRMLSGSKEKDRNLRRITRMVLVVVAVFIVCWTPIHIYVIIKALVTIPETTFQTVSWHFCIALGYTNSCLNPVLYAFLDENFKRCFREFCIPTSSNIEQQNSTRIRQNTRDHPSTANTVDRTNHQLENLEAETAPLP
# Opioid receptors; mu & delta (Homo sapiens), sequence (P41143 whole entry, looked up): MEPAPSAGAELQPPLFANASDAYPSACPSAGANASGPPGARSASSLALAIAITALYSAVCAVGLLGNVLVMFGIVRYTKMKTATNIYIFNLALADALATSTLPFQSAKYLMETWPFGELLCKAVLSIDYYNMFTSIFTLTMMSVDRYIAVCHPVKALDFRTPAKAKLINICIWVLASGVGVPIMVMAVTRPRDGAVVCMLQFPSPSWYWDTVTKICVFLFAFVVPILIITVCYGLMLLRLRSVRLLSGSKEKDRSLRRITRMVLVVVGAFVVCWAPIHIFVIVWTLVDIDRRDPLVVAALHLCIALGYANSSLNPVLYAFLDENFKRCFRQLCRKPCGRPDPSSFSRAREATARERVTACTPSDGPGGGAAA
# [9] = molecular target: Delta-type opioid receptor (Mus musculus) (UniProt P32300); test: Displacement of DPDPE from Opioid receptor delta 1 of mouse vas deferens (MVD)smooth muscle
# Delta-type opioid receptor (Mus musculus), sequence (P32300 whole entry): as the sequence (P32300 whole entry) above
# Summary of the method: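 Mouse vas deferens (male ICR, 25–40 g) in Mg-free oxygenated Krebs at 37 °C, 0.5 g tension; transmural 0.1 Hz, 2-ms pulses, supramaximal voltage. Control DPDPE curve first; then 1 μM compound 30 min, 30 min wash, cumulative DPDPE curve (3-min steps) repeated. IC50 ratio = shifted/control IC50; Ke = [antagonist]/(ratio − 1); n ≥ 3.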
# [10] = molecular target: T2, Delta-type opioid receptor; test: Displacement of [3H]DADLE from morphine-insensitive Opioid receptor delta 1 (presence of 50 nM morphine) of rat brain membranes; type: cell membranes, Membrane; summary of the method: as §2
smiles,measurement,setting,value
Oc1ccc2c3c1OC1c4[nH]c5cc(Oc6ccccc6)ccc5c4C[C@@]4(O)[C@@H](C2)N(CC2CC2)CC[C@]314 (some centres not stated),IC50,Cavia porcellus,2300 nM
same,Selectivity ratio,[1],37
same,Ki,[2],236 nM
same,Ki,[3],6.4 nM
same,Ki,[4],175 nM
same,Ki,[5],89.4 nM
same,Ki,Mu-type opioid receptor,235 nM
same,Selectivity ratio,[6],37
same,IC50,[7],3000 nM
same,Selectivity ratio,[8],0.8
same,Ke,[9],4.6 nM
same,Ki,[10],4.9 nM
